From the RNAGym collection of RNA variant scans (doi:10.1126/science.aae0568)
Fewer inactive variants are shown than the library holds.

B1: tRNA (parent)
chain: GUUCCGUUGGCGUAAUGGUAACGCGUCUCCCUCCUAAGGAGAAGACUGCGGGUUCGAGUCCCGUACGGAACG

Variants of: B1
Assay: yeast fitness relative to wild type (ratio to wild type); higher = fitter; tRNA-Arg(CCU), competitive growth, 37 C, YPD
Method in brief: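 Gene amplicons from the start population and from each of six end populations were read by 100-nucleotide paired-end sequencing. Those end populations came from pooled Saccharomyces cerevisiae strains carrying tRNA-Arg(CCU) gene variants at the native locus, competed in YPD at 37°C for 24 hours. Fitness relative to wild type was worked out from changes in genotype frequencies. Genotypes needed ≥ 100 starting reads, and estimates < 0.5 were set to 0.5.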

Row | Variant | yeast fitness
1 | C29U A37U G67A | 0.643
2 | C5G U28C A70G | 0.641
3 | U16G C46U A69C | 1.07
4 | A14C A20C C33G A65G | ≤ 0.5
5 | C22U C33G C55G | 0.537
6 | C49U G67A | 0.879
7 | U8C C22A C33G G39C U54C | ≤ 0.5
8 | G17C C22A U28C C66G G67C | ≤ 0.5
9 | U19A G25C C33A A37G G48A G68A | ≤ 0.5
10 | A14G C34G | 0.608
11 | G6C U13G C55G | 0.659
12 | C29A G48C A70G | 0.54
13 | C4U G18C G68C | 0.535
14 | U19G A20U C30U G48A | 0.577
15 | C29G G44U A65G | ≤ 0.5
16 | U35C G67A | 0.637
17 | G17A G50A C61A | ≤ 0.5
18 | G9A G58C U59C | 0.632
19 | C4U G18A A20G G23C C24G C46G | ≤ 0.5
20 | C5G C60G A70C | 0.509
21 | G23A C29G | 0.625
22 | C11U A14C C27G C31U C49G G58C | ≤ 0.5
23 | G17A U35G G63A G68C | ≤ 0.5
24 | C4G A40U A45U U47C | ≤ 0.5

Row | Variant | yeast fitness
25 | U19C A20C A21U C55U A65U | ≤ 0.5
26 | U2G C22G G41C G68A | 0.573
27 | U8C C27G A42C C62G | ≤ 0.5
28 | C5U C33G C34U G38C U47A | ≤ 0.5
29 | G9A U28A C55U G68A | ≤ 0.5
30 | G12C A15C | 0.67
31 | U13A A57C C66G | ≤ 0.5
32 | G6A A15G C29U | 0.607
33 | U16C C22G C46G C49U A69U | 0.55
34 | C34A G39A | 0.734
35 | G6A U59G | 0.912
36 | C60U C62U A70C | 0.539
37 | G51U | 0.843
38 | C27A C31U C33A A42U G67A | ≤ 0.5
39 | A14G U16G A36U G68C | ≤ 0.5
40 | C22G G51A C60U A70U | 0.637
41 | C22U U26A C29U G52C | 0.624
42 | C11G C29U A45C C66G | ≤ 0.5
43 | G12C A70C | 0.833
44 | G10A U13A A14C A43U C60G | ≤ 0.5
45 | C11G C62U | 0.579
46 | U8G C22U C62U | 0.529
47 | G10A A21G A65C | 0.545
48 | G10A A14U U19A G23C C29A C66A | ≤ 0.5

Row | Variant | yeast fitness
49 | A20G U59C | 0.972
50 | U7G A21C G56A | ≤ 0.5
51 | C34G A36U C62U | ≤ 0.5
52 | C5U A21G C22G A43U | 0.533
53 | U32C C62U A69C | 1.15
54 | G38C C62U A69U | 0.603
55 | G17A C31G G44C A69U | 0.528
56 | U26C C46A U47G G50A A69U | ≤ 0.5
57 | C22A U47A A65U | ≤ 0.5
58 | C22G G23A | 0.644
59 | C5G U54C G56A | 0.729
60 | A15G C34U G44C G50C C62U | ≤ 0.5
61 | U16A A20G | 0.961
62 | C30G U32A G48A G67C | 0.568
63 | A21U G25A G50A G68U | ≤ 0.5
64 | A21G C22U C30G G51A | 0.538
65 | A14U U16A C27G A40U | ≤ 0.5
66 | C5U A69U | 0.972
67 | A20U C33U G38C A40U G44C G51C C60U | 0.558
68 | C4A G12C U19C C24G A43U U54C C61A | ≤ 0.5
69 | C24G C30A | 0.777
70 | A21U U26A U54A A70U | ≤ 0.5
71 | G10C C22A C24G A70C | 0.531
72 | C11A C46G | 0.651

Row | Variant | yeast fitness
73 | G44C A45G G56A | 1.01
74 | U16G A37U U47A G52U | ≤ 0.5
75 | A21C C29U A57C A69U | ≤ 0.5
76 | C29A C30A G50A A70C | ≤ 0.5
77 | C29U C34U | 0.716
78 | G41A C49U C60G A65G | 0.635
79 | G6C C11G C29U G50A C55U | ≤ 0.5
80 | A20G A65U A69U | 0.857
81 | U16C U19C U35C | ≤ 0.5
82 | U32A U53A | ≤ 0.5
83 | C5G G44C U64C | 0.586
84 | C4A A57C | 0.57
85 | C5U G10A A21G A40U | ≤ 0.5
86 | A15C U19C | 1.03
87 | A15C A21U C34A | ≤ 0.5
88 | A36G C55A G67C | ≤ 0.5
89 | G12A C27A G56C | 0.533
90 | U26A C31G A36C G41A C55G | ≤ 0.5
91 | A20C A42C G58C | 0.52
92 | C24G C49A C62G G68U | ≤ 0.5
93 | U3A C5A A65U | ≤ 0.5
94 | A36G U54G | 0.66
95 | U7C C33U G63A | 0.54
96 | U28C C31A | 0.784

Row | Variant | yeast fitness
97 | G17C G51A U59A C66A | ≤ 0.5
98 | U7A G12C C34U | ≤ 0.5
99 | A43U U47G U53G | 0.519
100 | C4U G9C C24U C30G G51A C60U G67A | ≤ 0.5
101 | G50C G58U G68U A69G | 0.508
102 | U13C A15U C61U A65C | ≤ 0.5
103 | U16G C46A C66A | ≤ 0.5
104 | G23C A37C G52C C66G A69C | 0.612
105 | A15G G56C | 0.651
106 | A20G A57G | 1
107 | A20C G38C A70C | ≤ 0.5
108 | A21C C22A A45U G67A | ≤ 0.5
109 | C4G U8C C24G A42C C61G | ≤ 0.5
110 | U2C A20G | 0.98
111 | C5U C22G A40G A70G | ≤ 0.5
112 | C5U A20C C66A | 0.51
113 | C22A U35A A37G G58A | ≤ 0.5
114 | G50C A65C | 0.602
115 | U3G G6A A14G C55G A65G | ≤ 0.5
116 | C11U G17C A45G | 0.586
117 | A40G C46U | 0.918
118 | C22G A43U A69C | 0.656
119 | U28G | 0.957
120 | C5A A20C A36G | 0.626

Row | Variant | yeast fitness
121 | U3C G12C | 0.716
122 | C34U G41A U47A G58C G63C G67A | ≤ 0.5
123 | C34U A36G C49U C55G A57U G67A | ≤ 0.5
124 | A15U U26A | 0.666
125 | U26A A42U | 0.981
126 | A21U A69G | 0.826
127 | C5G G25A C62G | 0.648
128 | G41C A43G | 0.898
129 | U7A C27A U28C C49A | 0.622
130 | C5U C33G A36U | ≤ 0.5
131 | C5G G50A C55G A65C | 0.551
132 | C11U A14U C34U | ≤ 0.5
133 | C5G C27G A43G | ≤ 0.5
134 | C24G G56A A57C | ≤ 0.5
135 | A21U C29U A37U C66U | ≤ 0.5
136 | C22U C24U C60G | ≤ 0.5
137 | C24A C46A G63A | 0.793
138 | U8C C27U G48A C49U | 0.686
139 | U32C U54G C62U | 0.565
140 | G38A A42C A45U G52A | ≤ 0.5
141 | C22G A37C A45U G67A | 0.581
142 | U16A A45C G63C U64C | ≤ 0.5
143 | C5A C11G A21U C60G G67A | ≤ 0.5
144 | A21G G23C U28A | ≤ 0.5

Row | Variant | yeast fitness
145 | U13C A42G C61G | ≤ 0.5
146 | G38C C46A U59C | ≤ 0.5
147 | U32C A43G G52A C61G | 0.532
148 | C5A G18A C30U G48C G68C | 0.54
149 | U2G C11U A45C U53G A69U | 0.544
150 | G9C A15U G17A A37U A45C | ≤ 0.5
151 | G10C A15U A37U A45C U47C G52C | ≤ 0.5
152 | U64C C66A | 0.832
153 | C11A U13A C31G | 0.608
154 | C22G C24U C31U A40U U59A C61A | ≤ 0.5
155 | C29G A43G | 0.785
156 | U32A C62A | 0.549
157 | U2C C31G G58A C61G U64G A69C | ≤ 0.5
158 | G18A C29U A37G | ≤ 0.5
159 | A36C G50A C55A | 0.766
160 | C22A G25C | 1.05
161 | G9A G10A C11U | 0.668
162 | C11G U28C G67C | ≤ 0.5
163 | A21G C33U C60U | 0.603
164 | C5U C11U C24G C61U C62G A65C | ≤ 0.5
165 | C27U U47G C55G G58C | 0.67
166 | C11U A14U U16C G25C C27U C61G | ≤ 0.5
167 | C24G C33G | 0.666
